Bioassay records: PubChem BioAssay, The Scripps Research Institute Molecular Screening Center
Most compounds without a hit are left out; they make up all but 4.6% or so of the library.
CHO parental Ca: ATP-evoked calcium signal inhibitors, parental CHO, primary screen, counter-screen for OX1R antagonist project, cell-based, fluorescence, Fluo-8 calcium dye; parental CHO-K1, ATP-induced calcium, Fluo-8 fluorescence; 330,000 compounds, 0.63% hits; inhibition, % at 5.6 µM;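 active = inhibition above that plate's mean sample inhibition plus 3 SD, cut at about 26% in these data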
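Test system: untransfected parental CHO cell line. Compound: one dose, 5.6 µM nominal. Detection: intracellular calcium via Fluo-8 no-wash fluorescent dye. Measure: % inhibition. Benchmarks: ATP-challenged DMSO wells low, unchallenged DMSO wells high.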
TAAR1 agonist: human TAAR1 agonists, primary screen, Fluo-8 calcium fluorescence, CHO RD-HGA16 cells; activation, % at 3 µM; 360,000 compounds, 0.99% hits; vehicle wells 0%, saturating PEA agonist 100%;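 active = activation above the mean activation of all test compounds in the run plus 3 SD, cut at about 38% in these data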
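Assay system: CHO-derived RD-HGA16 cells with stable Gα16 and human TAAR1; timing: 17-24 h seeding, 75 min 37 °C dye, 30 min RT; read-out: % activation from peak over basal fluorescence ratio, DMSO-to-PEA scaled; measured by: kinetic Fluo-8 calcium fluorescence; benchmarks: low control DMSO, high control PEA (EC100); doses: 3 µM single concentration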
OX1R antag-1: OX1R (HCRTR1) antagonists, primary screen, fluorescence, CHO/OX1R cells, Fluo-8 calcium, orexin A; Orexin/Hypocretin receptor type 1 (Homo sapiens), O43613; Fluo-8 calcium fluorescence; inhibition, % at 5 µM; 330,000 compounds, 0.43% hits;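 active = inhibition above its plate's threshold, mean inhibition of all tested compounds on the plate plus 3 SD, cut at about 37% in these data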
OX1R antag-2: antagonists of human orexin 1 receptor (OX1R); Orexin/Hypocretin receptor type 1 (Homo sapiens), O43613; OX1R-expressing cells, FRET antagonist read-out; inhibition, % at 6.6 µM; 330,000 compounds, 1.8% hits; in the data active = inhibition mostly above about 38%, no sharp cut-off; inactive = mostly below about 40%
GPR7 antag: GPR7 receptor antagonists, primary screen, cell-based, fluorescence, single concentration; 290,000 compounds, 1.1% hits; GPR7-expressing cells, fluorescence antagonist assay; Neuropeptides B/W receptor type 1 (Homo sapiens), P48145; inhibition, % at 4.4 µM; in the data active = inhibition above about 16%, passing the limit was not always enough;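 also: cells stimulated with the agonist NPW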
Target sequence (P48145 whole entry, looked up): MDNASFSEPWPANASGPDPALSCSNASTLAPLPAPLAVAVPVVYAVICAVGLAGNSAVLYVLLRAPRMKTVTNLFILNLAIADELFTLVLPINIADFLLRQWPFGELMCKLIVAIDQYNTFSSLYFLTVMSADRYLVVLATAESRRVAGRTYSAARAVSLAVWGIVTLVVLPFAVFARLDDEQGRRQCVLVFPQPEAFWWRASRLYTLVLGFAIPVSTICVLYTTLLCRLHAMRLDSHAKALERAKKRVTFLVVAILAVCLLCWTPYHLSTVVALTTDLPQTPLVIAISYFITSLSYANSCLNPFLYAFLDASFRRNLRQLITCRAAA
TAAR1 antagonist: human TAAR1 antagonists, primary screen, Fluo-8 calcium fluorescence, CHO RD-HGA16 cells. inhibition, % at 3 µM. antagonist. Trace amine-associated receptor 1 (Homo sapiens), Q96RJ0. AID 624466, 2012. 360,000 compounds, 1.5% hits;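 active = inhibition above a per-plate cutoff, the mean inhibition of test compounds on that plate plus 3 SD, cut at about 49% in these data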
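Test system – hTAAR1-expressing CHO RD-HGA16 cells, Gα16-coupled · Also added – β-PEA at EC80 concentration, post-compound challenge · Compound – 3 µM, single point · Incubation – dye loading 75 min at 37 °C, then 30 min room temperature · Measured by – Fluo-8 intracellular calcium dye fluorescence, real-time kinetic reads · Benchmarks – vehicle and agonist controls · Replicates – singlicate, one well per test compound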
TAAR1 nonsel count: nonselective antagonists in TAAR1 counter-screen cells, counter-screen for hTAAR1 antagonist project, cell-based, fluorescence, calcium; shares compounds with TAAR1 antagonist; counterscreen cell line, antagonist mode; inhibition, % at 3 µM; 2,400 compounds, 77% hits; in the data active = inhibition above about 22%;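 also: CHO-Ga16 host cells stimulated with ATP at an EC80 level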
TAAR1 antag conf: human TAAR1 antagonists, retest of hits, confirmation, cell-based, fluorescence; shares compounds with TAAR1 antagonist; TAAR1-expressing cells, fluorescence antagonist read-out; inhibition, % at 3 µM; 2,400 compounds, 40% hits; in the data active = inhibition above about 49%;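 also: CHO-Ga16 host cells challenged with agonist PEA near its EC80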
Ga16 nonsel ag: calcium activation in Ga16-expressing cells, counter-screen for TAAR1 antagonist project, cell-based, fluorescence | shares compounds with TAAR1 antagonist | agonist counterscreen | activation, % at 3 µM | 2,400 compounds, 18% hits | AID 651953, 2012; in the data active = activation above about 12%
TAAR1 ag count: TAAR1 activation by candidate antagonists – cell-based, fluorescence, counter-screen for TAAR1 antagonist project; shares compounds with TAAR1 antagonist; hTAAR1 cell line, agonist mode; activation, % at 3 µM; 2,400 compounds, 2% hits; in the data active = activation above about 37%;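 also: CHO cells stably expressing TAAR1 with calcium dye readout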
A number is an active result; . = inactive; / = no result given.

SMILES	CHO parental Ca	TAAR1 agonist	OX1R antag-1	OX1R antag-2	GPR7 antag	TAAR1 antagonist	TAAR1 nonsel count	TAAR1 antag conf	Ga16 nonsel ag	TAAR1 ag count
COc1ccccc1NC(=O)Nc1nc(CC(=O)N2CCN(c3ccc(F)cc3)CC2)cs1	.	.	.	.	/	72	46	57	13	.
Cc1cc(C(=O)COC(=O)c2ccc[nH]c2=O)c(C)n1CCc1ccc(F)cc1	.	.	.	.	.	.	/	/	/	/
CCN=C1SC(C(=O)Nc2cccc(OCC)c2)CC(=O)N1CC (stereo not drawn)	.	.	.	.	.	74	36	60	.	.
O=C(C1CCN(S(=O)(=O)c2cccc3cccnc23)CC1)N1CCn2c1nc1ccccc12	.	.	.	.	.	59.5	28.1	.	.	.
c1ccc(N2CCN(c3nc4ccccc4n4cnnc34)CC2)cc1	.	.	.	.	.	.	/	/	/	/
O=C(NCc1ccccc1)[C@H]1CCCN1C(=O)[C@H]1CCCN1C(=O)c1cccc2ccccc12	/	.	/	/	/	.	/	/	/	/
COc1cccc(N2CCN(C(=O)CC(C)(C)CC3=NS(=O)(=O)c4ccccc4N3)CC2)c1	.	.	.	.	.	72	36	59	14	.
COC(=O)C1=C(C)N(Cc2cccc(C(F)(F)F)c2)C(=NCc2ccc(C(F)(F)F)cc2)NC1c1cccc(F)c1 (stereo not drawn)	/	.	/	/	/	.	/	/	/	/
CCN=C1SC(CC(=O)Nc2ccc(C(F)(F)F)cc2)C(=O)N1CC (stereo not drawn)	.	.	.	.	.	77	38	65	13	.
Cc1cc(Br)ccc1NC(=O)c1ccccc1-c1ccccc1	.	.	.	.	.	57	.	.	.	.
O=C1c2cccc3c2C2(O)c4c1cccc4C(=O)c1cccc(c12)C3=O	/	.	/	/	/	71	33	51	.	.
NS(=O)(=O)c1ccc(CCNC(=O)c2cc(-c3cccs3)nc3ccccc23)cc1	/	.	/	/	.	65	35	57	12	.
COC(=O)c1ccc(Nc2ccc3nonc3c2[N+](=O)[O-])cc1	.	.	.	.	.	.	/	/	/	/
C[C@@H]1CC=C[C@@H]2[C@H]1C(=O)N(Cc1ccccc1)[C@H]2c1ccccc1Br	.	.	.	.	/	70	.	.	.	.
O=C1NC(Cc2ccc(O)cc2)c2nc3cc(Cl)ccc3c(=O)n2-c2cc(Cl)ccc21 (stereo not drawn)	/	.	/	/	/	.	/	/	/	/
N#Cc1cc(C#N)c(N2CCN(c3cccc(Cl)n3)CC2)nc1N	.	.	.	.	.	58	34	49	19	.
COc1ccc(Nc2cc(C(=O)NCc3ccco3)c3ccccc3n2)c(OC)c1	.	.	.	.	.	51	.	.	.	.
COc1ccccc1NC(=O)N1CCN(c2ccc(F)cc2)CC1	.	.	.	.	.	.	/	/	/	/
O=C(c1nnsc1S(=O)(=O)c1ccc(Cl)cc1)N1CCOCC1	/	.	/	/	.	.	/	/	/	/
